System: HEK-293T
Assay: Multiplex assay against HEK293T
Type: toxicity, cell-based
Conditions: human
Summary of the method: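 Tubulin, mitochondrial-mass and membrane-permeability phenotypes are per cents of healthy-nucleus cells. Cells were gated by CellPathfinder machine learning into Hoechst high-intensity objects or normal cells, normal cells into healthy, pyknosed or fragmented nuclei, and pyknosed cells into mitotic or apoptotic. Before that, live cells stained at seeding with Hoechst33342, BioTracker Green Microtubule Cytoskeleton Dye, MitoTracker Red and Annexin V Alexa Fluor 680 were imaged on a CQ1 microscope at 37°C and 5% CO2 after compound addition.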

[1] = 12 h, 1 µM, compound concentration 1 uM, replicate 1
[2] = 12 h, 1 µM, compound concentration 1 uM, replicate 2
[3] = 12 h, 10 µM, compound concentration 10 uM, replicate 1
[4] = 12 h, 10 µM, compound concentration 10 uM, replicate 2
[5] = 24 h, 1 µM, compound concentration 1 uM, replicate 1
[6] = 24 h, 1 µM, compound concentration 1 uM, replicate 2
[7] = 24 h, 10 µM, compound concentration 10 uM, replicate 1
[8] = 24 h, 10 µM, compound concentration 10 uM, replicate 2
[9] = 48 h, 1 µM, compound concentration 1 uM, replicate 1
[10] = 48 h, 1 µM, compound concentration 1 uM, replicate 2
[11] = 48 h, 10 µM, compound concentration 10 uM, replicate 1
[12] = 48 h, 10 µM, compound concentration 10 uM, replicate 2

COCCCN1CCC(NC(=O)c2cc(Cl)c(N)c3c2OCC3)CC1 [PRUCALOPRIDE]
Population Apoptotic (%) [1]: 22% | Population Fragmented Nuclei (%) [1]: 10% | Population Healthy Nuclei (%) [1]: 80% | Population Hoechst High Intensity Objects (%) [1]: 8% | Population Membrane Permeable-Phenotype (%) [1]: 0% | Population Mitochondria Different-Phenotype (%) [1]: 36% | Population Mitotic Cells (%) [1]: 77% | Population Normal (%) [1]: 91% | Population Pyknosed Nuclei (%) [1]: 9% | Population Tubulin-Different-Phenotype (%) [1]: 21% | Total Cell Count [1]: 416 | Population Apoptotic (%) [2]: 31% | Population Fragmented Nuclei (%) [2]: 4% | Population Healthy Nuclei (%) [2]: 82% | Population Hoechst High Intensity Objects (%) [2]: 7% | Population Mitochondria Different-Phenotype (%) [2]: 59% | Population Mitotic Cells (%) [2]: 68% | Population Normal (%) [2]: 92% | Population Pyknosed Nuclei (%) [2]: 12% | Population Tubulin-Different-Phenotype (%) [2]: 16% | Total Cell Count [2]: 397 | Population Apoptotic (%) [3]: 37% | Population Fragmented Nuclei (%) [3]: 8% | Population Healthy Nuclei (%) [3]: 74% | Population Hoechst High Intensity Objects (%) [3]: 4% | Population Membrane Permeable-Phenotype (%) [3]: 0% | Population Mitochondria Different-Phenotype (%) [3]: 59% | Population Mitotic Cells (%) [3]: 62% | Population Normal (%) [3]: 95% | Population Pyknosed Nuclei (%) [3]: 17% | Population Tubulin-Different-Phenotype (%) [3]: 43% | Total Cell Count [3]: 421 | Population Apoptotic (%) [4]: 56% | Population Fragmented Nuclei (%) [4]: 10% | Population Healthy Nuclei (%) [4]: 72% | Population Hoechst High Intensity Objects (%) [4]: 10% | Population Mitochondria Different-Phenotype (%) [4]: 75% | Population Mitotic Cells (%) [4]: 43% | Population Normal (%) [4]: 89% | Population Tubulin-Different-Phenotype (%) [4]: 35% | Total Cell Count [4]: 261 | Population Apoptotic (%) [5]: 20% | Population Fragmented Nuclei (%) [5]: 11% | Population Healthy Nuclei (%) [5]: 78% | Population Hoechst High Intensity Objects (%) [5]: 5% | Population Membrane Permeable-Phenotype (%) [5]: 1% | Population Mitochondria Different-Phenotype (%) [5]: 18% | Population Mitotic Cells (%) [5]: 79% | Population Normal (%) [5]: 94% | Population Pyknosed Nuclei (%) [5]: 10% | Population Tubulin-Different-Phenotype (%) [5]: 14% | Total Cell Count [5]: 590 | Population Apoptotic (%) [6]: 28% | Population Fragmented Nuclei (%) [6]: 8% | Population Healthy Nuclei (%) [6]: 84% | Population Hoechst High Intensity Objects (%) [6]: 4% | Population Membrane Permeable-Phenotype (%) [6]: 0% | Population Mitochondria Different-Phenotype (%) [6]: 39% | Population Mitotic Cells (%) [6]: 71% | Population Normal (%) [6]: 95% | Population Pyknosed Nuclei (%) [6]: 6% | Population Tubulin-Different-Phenotype (%) [6]: 10% | Total Cell Count [6]: 546 | Population Apoptotic (%) [7]: 28% | Population Fragmented Nuclei (%) [7]: 8% | Population Healthy Nuclei (%) [7]: 77% | Population Hoechst High Intensity Objects (%) [7]: 4% | Population Membrane Permeable-Phenotype (%) [7]: 0% | Population Mitochondria Different-Phenotype (%) [7]: 48% | Population Mitotic Cells (%) [7]: 71% | Population Normal (%) [7]: 95% | Population Pyknosed Nuclei (%) [7]: 13% | Population Tubulin-Different-Phenotype (%) [7]: 32% | Total Cell Count [7]: 531 | Population Apoptotic (%) [8]: 50% | Population Fragmented Nuclei (%) [8]: 13% | Population Healthy Nuclei (%) [8]: 73% | Population Hoechst High Intensity Objects (%) [8]: 9% | Population Mitochondria Different-Phenotype (%) [8]: 51% | Population Mitotic Cells (%) [8]: 50% | Population Normal (%) [8]: 90% | Population Pyknosed Nuclei (%) [8]: 12% | Population Tubulin-Different-Phenotype (%) [8]: 25% | Total Cell Count [8]: 341 | Population Apoptotic (%) [9]: 24% | Population Fragmented Nuclei (%) [9]: 15% | Population Healthy Nuclei (%) [9]: 76% | Population Hoechst High Intensity Objects (%) [9]: 2% | Population Membrane Permeable-Phenotype (%) [9]: 1% | Population Mitochondria Different-Phenotype (%) [9]: 16% | Population Mitotic Cells (%) [9]: 75% | Population Normal (%) [9]: 97% | Population Pyknosed Nuclei (%) [9]: 7% | Population Tubulin-Different-Phenotype (%) [9]: 11% | Total Cell Count [9]: 1001 | Population Apoptotic (%) [10]: 21% | Population Fragmented Nuclei (%) [10]: 11% | Population Healthy Nuclei (%) [10]: 81% | Population Hoechst High Intensity Objects (%) [10]: 1% | Population Membrane Permeable-Phenotype (%) [10]: 0% | Population Mitochondria Different-Phenotype (%) [10]: 15% | Population Mitotic Cells (%) [10]: 78% | Population Normal (%) [10]: 98% | Population Pyknosed Nuclei (%) [10]: 6% | Population Tubulin-Different-Phenotype (%) [10]: 9% | Total Cell Count [10]: 832 | Population Apoptotic (%) [11]: 20% | Population Fragmented Nuclei (%) [11]: 16% | Population Healthy Nuclei (%) [11]: 77% | Population Hoechst High Intensity Objects (%) [11]: 1% | Population Membrane Permeable-Phenotype (%) [11]: 1% | Population Mitochondria Different-Phenotype (%) [11]: 32% | Population Mitotic Cells (%) [11]: 79% | Population Normal (%) [11]: 98% | Population Pyknosed Nuclei (%) [11]: 6% | Population Tubulin-Different-Phenotype (%) [11]: 16% | Total Cell Count [11]: 772 | Population Apoptotic (%) [12]: 35% | Population Healthy Nuclei (%) [12]: 75% | Population Hoechst High Intensity Objects (%) [12]: 3% | Population Membrane Permeable-Phenotype (%) [12]: 0% | Population Mitochondria Different-Phenotype (%) [12]: 31% | Population Mitotic Cells (%) [12]: 64% | Population Normal (%) [12]: 96% | Population Pyknosed Nuclei (%) [12]: 7% | Population Tubulin-Different-Phenotype (%) [12]: 15% | Total Cell Count [12]: 528
